The text below walks through data of ChEMBL document CHEMBL4411266, “Triterpenoid Hydroxamates as HIF Prolyl Hydrolase Inhibitors” (J Nat Prod, 2018).

Activity calls are given as the source filed them. The calls are words filed in the database; no cut-off is given here.

By EC50 is commonly meant the concentration needed to bring the measured effect to its halfway point.

Series [1] has as its target T1, Hypoxia-inducible factor prolyl hydroxylase (Homo sapiens, UniProt Q96KS0+Q9NXG6+Q9GZT9+Q9H6Z9). As to the kind of experiment: Inhibition of PHD (unknown origin) expressed in mouse NIH/3T3 cells harboring HRE-driven luciferase gene assessed as transactivation of HIF1alpha after 6 hrs by luciferase reporter gene assay. In kind it is cell-based. In outline: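 NIH-3T3 mouse cells stably carrying an EPO-HRE luciferase reporter (three HRE copies from the erythropoietin promoter) treated with compounds for 6 h. Cells then washed twice in PBS and lysed in Tris-phosphate pH 7.8 buffer with MgCl2, DTT, Triton X-100 and glycerol for 15 min at room temperature. Luciferase measured in the supernatant after centrifugation.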

Series [2] concerns the target T1, Hypoxia-inducible factor prolyl hydroxylase. Put plainly: Inhibition of PHD (unknown origin) expressed in mouse NIH/3T3 cells harboring HRE-driven luciferase gene assessed as transactivation of HIF1alpha after 6 hrs by luciferase reporter gene assay relative to deferoxamine. The format is cell-based. An outline of the steps: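 Mouse NIH-3T3 cells with a stably transfected EPO-HRE luciferase reporter exposed to compounds for 6 h, then washed, lysed and read for luciferase in the cleared lysate. EC50 and intrinsic relative activity (IRA) were calculated relative to 150 μM deferoxamine as reference.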
A general note: Reporter assays use an easily measured gene product as a stand-in for the process of interest.

For series [3] the target is unchanged. As to the kind of experiment: Inhibition of PHD in HEK293T cells assessed as increase in HIF1alpha expression at 1 to 10 uM after 3 hrs by Western blot analysis. In kind it is cell-based. An outline of the steps:
(§1)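 HEK-293T cells treated for 3 h, with DFX (100 μM) as a reference. Cell lysates were made in Tris-HCl pH 7.5/NaCl/glycerol/NP-40 buffer with protease and phosphatase inhibitors. 30 μg protein was run on 10% SDS-PAGE, blotted to PVDF and probed for HIF-1α, PHD1, PHD2 and PHD3. Detection was by HRP secondary and chemiluminescence.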

Series [4] has as its system HEK-293T. As to the kind of experiment: Effect on PHD2 expression in HEK293T cells at 1 to 10 uM after 3 hrs by Western blot analysis. The format is ADME, cell-based. Particulars: human. In outline: as §1
On the technique in general: A western blot detects proteins with antibodies after separation by electrophoresis.

The test system of series [5] is HEK-293T. As to the kind of experiment: Effect on PHD1 expression in HEK293T cells at 1 to 10 uM after 3 hrs by Western blot analysis. The format is ADME, cell-based. As to conditions: human. In outline: as §1
Series [6] deals with HEK-293T. Put plainly: Effect on PHD3 expression in HEK293T cells at 1 to 10 uM after 3 hrs by Western blot analysis. The format is ADME, cell-based. Particulars: human. An outline of the steps:
as §1

The target in series [7] is T1, Hypoxia-inducible factor prolyl hydroxylase. Put plainly: Inhibition of PHD in HEK293T cells assessed as increase in HIF1alpha expression at 10 uM after 15 to 180 mins by Western blot analysis. The format is cell-based. In outline: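 HEK-293T cells were stimulated over a time course and HIF-1α was followed by Western blot. Lysis was in NP-40 buffer with protease and phosphatase inhibitors. 30 μg protein was resolved on 10% SDS-PAGE, transferred to PVDF, and detected by HRP secondary and chemiluminescence.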

The target is the same in series [8]. As to the kind of experiment: Inhibition of PHD in HEK293T cells assessed as increase in HIF1alpha expression at 10 uM under hypoxic condition by Western blot analysis. In kind it is cell-based. In outline:
(§2)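 HEK-293T cells were treated under hypoxia (1% O2) or normoxia, with or without compound. HIF-1α and PHD levels were read by Western blot: NP-40 lysis, 30 μg protein on 10% SDS-PAGE, PVDF transfer, HRP secondary and chemiluminescence.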

Series [9] relates to HEK-293T. As to the kind of experiment: Effect on PHD2 expression in HEK293T cells at 10 uM under hypoxic condition by Western blot analysis. The format is ADME, cell-based. Particulars: human. An outline of the steps:
as §2

The test system of series [10] is HEK-293T. As to the kind of experiment: Effect on PHD2 expression in HEK293T cells at 10 uM under normoxic condition by Western blot analysis. In kind it is ADME, cell-based. As to conditions: human. An outline of the steps:
as §2

Series [11] addresses T1, Hypoxia-inducible factor prolyl hydroxylase. Put plainly: Inhibition of PHD in HEK293T cells assessed as increase in HIF1alpha expression at 10 uM under normoxic condition by Western blot analysis. The format is cell-based. An outline of the steps:
as §2

Series [12] has the same target. As to the kind of experiment: Inhibition of PHD in HEK293T cells assessed as increase in HIF1alpha expression at 1 to 10 uM after 6 hrs in presence of proteasome inhibitor MG132. The format is cell-based. In outline: (§3)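 HEK-293T cells were treated for 6 h in the presence of the proteasome inhibitor MG132. Hydroxylated HIF-1α and total HIF-1α were determined by immunoblot: 10% SDS-PAGE, PVDF transfer, HRP/chemiluminescence detection.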

Series [13] shares this target. Put plainly: Inhibition of PHD in HEK293T cells assessed as reduction in HIF1alpha hydroxylation at 1 to 10 uM after 6 hrs in presence of proteasome inhibitor MG132. In kind it is cell-based. An outline of the steps: as §3
Series [14] has the same target. As to the kind of experiment: Reversible inhibition of PHD (unknown origin) expressed in mouse NIH/3T3 cells harboring HRE-driven luciferase gene assessed as transactivation of HIF1alpha at 5 to 25 uM pretreated for 1 hr followed by compound washout and measured after 6 hrs by luciferase reporter gene assay. The format is cell-based. An outline of the steps: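 NIH-3T3-EPO-Luc cells stably carry an EPO-promoter 3×HRE-luciferase reporter. Cells were pretreated 1 h, then washed or not with PBS and incubated 6 h in complete medium. Lysis was in Tris-phosphate pH 7.8/MgCl2/DTT/Triton buffer and luciferase was read in the lysate. Data are fold induction over untreated cells, means ± SD, n = 3, one-way ANOVA with Tukey's test.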

For series [15] the target is unchanged. Put plainly: Inhibition of PHD (unknown origin) expressed in mouse NIH/3T3 cells harboring HRE-driven luciferase gene assessed as transactivation of HIF1alpha at 1 to 25 uM after 6 hrs in presence of 50 uM betulinic acid by luciferase reporter gene assay. In kind it is cell-based. An outline of the steps:
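NIH-3T3-EPO-Luc (3×HRE-luciferase) cells were preincubated 30 min with betulinic acid (50 μM), then treated with compound for 6 h. Cells were washed in PBS and lysed in Tris-phosphate pH 7.8 buffer, and luciferase was measured in the lysate. Data are fold induction over untreated cells, means ± SD, n = 3, one-way ANOVA with Tukey's test.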

T1 sequence (Q96KS0 whole entry, looked up): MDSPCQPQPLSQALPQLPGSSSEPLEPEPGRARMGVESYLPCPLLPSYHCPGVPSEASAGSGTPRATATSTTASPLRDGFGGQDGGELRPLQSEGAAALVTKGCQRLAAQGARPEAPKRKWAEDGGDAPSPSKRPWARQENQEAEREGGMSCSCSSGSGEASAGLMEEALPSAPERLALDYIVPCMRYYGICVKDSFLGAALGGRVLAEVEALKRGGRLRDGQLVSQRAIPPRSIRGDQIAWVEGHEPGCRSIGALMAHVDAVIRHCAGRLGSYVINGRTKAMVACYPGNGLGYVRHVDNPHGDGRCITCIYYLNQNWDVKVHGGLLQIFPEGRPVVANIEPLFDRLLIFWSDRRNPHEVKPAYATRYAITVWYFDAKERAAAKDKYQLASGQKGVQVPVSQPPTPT
T1 sequence (Q9GZT9 whole entry, looked up): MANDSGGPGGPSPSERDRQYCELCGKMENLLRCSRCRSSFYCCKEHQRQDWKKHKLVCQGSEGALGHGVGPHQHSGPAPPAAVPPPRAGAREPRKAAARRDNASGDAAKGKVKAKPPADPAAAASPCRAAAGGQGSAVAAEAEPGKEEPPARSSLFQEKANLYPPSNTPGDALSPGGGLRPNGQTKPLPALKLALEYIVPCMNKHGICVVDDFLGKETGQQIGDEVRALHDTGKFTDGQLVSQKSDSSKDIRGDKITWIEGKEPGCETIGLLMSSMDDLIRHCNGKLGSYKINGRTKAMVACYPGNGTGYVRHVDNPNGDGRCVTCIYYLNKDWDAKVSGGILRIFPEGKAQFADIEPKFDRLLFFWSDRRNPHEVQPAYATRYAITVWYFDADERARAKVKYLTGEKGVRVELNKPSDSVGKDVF
T1 sequence (Q9H6Z9 whole entry, looked up): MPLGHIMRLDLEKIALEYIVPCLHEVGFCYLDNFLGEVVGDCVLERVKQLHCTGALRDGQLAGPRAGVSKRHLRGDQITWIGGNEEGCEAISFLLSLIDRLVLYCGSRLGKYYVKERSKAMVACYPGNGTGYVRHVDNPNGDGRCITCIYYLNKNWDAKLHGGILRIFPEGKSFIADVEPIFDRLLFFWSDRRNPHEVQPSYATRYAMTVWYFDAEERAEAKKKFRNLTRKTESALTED
T1 sequence (Q9NXG6 whole entry, looked up): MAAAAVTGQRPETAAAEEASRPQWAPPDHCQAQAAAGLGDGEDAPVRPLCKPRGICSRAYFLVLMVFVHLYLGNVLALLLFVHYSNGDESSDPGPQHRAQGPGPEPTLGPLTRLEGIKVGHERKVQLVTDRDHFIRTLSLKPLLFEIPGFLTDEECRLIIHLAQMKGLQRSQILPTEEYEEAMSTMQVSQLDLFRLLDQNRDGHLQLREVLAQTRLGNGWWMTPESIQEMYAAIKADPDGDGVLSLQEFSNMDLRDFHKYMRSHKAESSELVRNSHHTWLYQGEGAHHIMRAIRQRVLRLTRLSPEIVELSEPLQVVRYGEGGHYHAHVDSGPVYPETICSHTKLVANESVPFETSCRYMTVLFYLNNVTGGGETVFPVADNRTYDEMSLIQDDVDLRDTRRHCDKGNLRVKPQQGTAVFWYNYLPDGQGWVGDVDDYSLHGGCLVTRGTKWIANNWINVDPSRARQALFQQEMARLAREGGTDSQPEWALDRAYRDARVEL

As for `C=C(C)[C@@H]1CC[C@]2(C(=O)O)CC[C@]3(C)C(CC[C@@H]4[C@@]5(C)CC[C@H](OC(=O)CC(C)(C)C(=O)O)C(C)(C)[C@@H]5CC[C@]43C)[C@H]12` (some centres undefined), in [1], the EC50 was over 50 µM.
Consider `CC1(C)CC[C@]2(C(=O)NO)CC[C@]3(C)C(=CC[C@@H]4[C@@]5(C)CCC(=O)OC(C)(C)[C@@H]5CC[C@]43C)[C@@H]2C1`, for which the EC50 in series [1] stood at 5.8 µM. Further, the Intrinsic activity in series [2] was 2.2.
Regarding `C=C(C)[C@@H]1CC[C@]2(C(=O)NO)CC[C@]3(C)C(CC[C@@H]4[C@@]5(C)CC/C(=N\O)C(C)(C)[C@@H]5CC[C@]43C)[C@@H]12` (some centres undefined), in series [1], the concentration for a half-maximal effect (EC50) came to 6.8 µM. The Intrinsic activity in series [2] came out at 0.31.
For the compound `CC1(C)CC[C@]2(C(=O)NO)CC[C@]3(C)C(=CC(=O)[C@@H]4[C@@]5(C)CC[C@H](O)C(C)(C)[C@@H]5CC[C@]43C)[C@@H]2C1`, the concentration for a half-maximal effect (EC50) in series [1] came out at 11.4 µM. In addition, in [2], the Intrinsic activity turned out to be 0.15.
The like results for `C=C(C)[C@@H]1CC[C@]2(C(=O)NO)CC[C@]3(C)C(CC[C@@H]4[C@@]5(C)Cc6cn[nH]c6C(C)(C)[C@@H]5CC[C@]43C)[C@H]12` (some centres undefined) were, in that order, 2.4 µM and 0.34.
For the compound `C=C(C)[C@@H]1CC[C@]2(C(=O)NO)CC[C@]3(C)C(CC[C@@H]4[C@@]5(C)CC[C@H](O)C(C)(C)[C@@H]5CC[C@]43C)[C@@H]12` (some centres undefined), the EC50 in [1] came out at 4.8 µM. Besides, the Intrinsic activity in series [2] was determined as 0.36. The inhibition result in [3], in series [7], in series [8], in [11], in series [12] and in [13] was “Active” in each case. For the same compound, in series [14], the inhibition result is “Active”. Moreover, the Activity entry in the series with HEK-293T [4], in the series on HEK-293T [5], in the series on HEK-293T [6], with HEK-293T [9] and in the series on HEK-293T [10] was “Non-Toxic” each time. Besides, the inhibition result in series [15] was “inactive”.
`CC1(C)CCC2(C(=O)NO)CC[C@]3(C)C(=CC[C@@H]4[C@@]5(C)CC=CC(C)(C)[C@@H]5CC[C@]43C)[C@@H]2C1` (single isomer, unassigned): the concentration for a half-maximal effect (EC50) in series [1] was 5 µM. The Intrinsic activity in series [2] worked out at 0.16.
`C=C(C)[C@@H]1CC[C@]2(C(=O)NO)CC[C@]3(C)C(CC[C@@H]4[C@@]5(C)Cc6cnoc6C(C)(C)[C@@H]5CC[C@]43C)[C@H]12` (some centres undefined): the EC50 in series [1] came to 2.6 µM. Moreover, the Intrinsic activity in series [2] turned out to be 0.55.
The like results for `C[C@H]1[C@H](C)CC[C@]2(C(=O)NO)CC[C@]3(C)C(=CC[C@@H]4[C@@]5(C)CC/C(=N\O)C(C)(C)[C@@H]5CC[C@]43C)[C@H]12` were, in that order, 8.9 µM and 0.1.
For `C[C@H]1[C@H](C)CC[C@]2(C(=O)NO)CC[C@]3(C)C(=CC[C@@H]4[C@@]5(C)CC[C@H](O)C(C)(C)[C@@H]5CC[C@]43C)[C@H]12` the same measures were 7.7 µM and 0.17.
`CC1(C)CC[C@]2(C(=O)NO)CC[C@]3(C)C(=CC[C@@H]4[C@@]5(C)C[C@@H](O)[C@H](O)C(C)(C)[C@@H]5CC[C@]43C)[C@@H]2C1`: the EC50 in [1] was found to be 7.1 µM. The Intrinsic activity in series [2] stood at 0.1.
As to `C[C@H]1[C@H](C)CC[C@]2(C(=O)O)CC[C@]3(C)C(=CC[C@@H]4[C@@]5(C)CC[C@H](O)C(C)(C)[C@@H]5CC[C@]43C)[C@H]12` [URSOLIC ACID], the EC50 in [1] is over 50 µM.
With `C=C(C)[C@@H]1CC[C@]2(C(=O)O)CC[C@]3(C)[C@H](CC[C@@H]4[C@@]5(C)CC[C@H](O)C(C)(C)[C@@H]5CC[C@]43C)[C@@H]12` [BETULINIC ACID], the half-maximal effective concentration (EC50) in series [1] was over 50 µM.
Still for that read-out and setting: in the case of `CC1(C)[C@@H](O)CC[C@]2(C)[C@H]3C(=O)C=C4[C@@H]5C[C@@](C)(C(=O)NO)CC[C@]5(C)CC[C@@]4(C)[C@]3(C)CC[C@@H]12` it was over 50 µM; in that of `CC1(C)CCC2(C(=O)O)CC[C@]3(C)C(=CC(=O)[C@@H]4[C@@]5(C)CC[C@H](O)C(C)(C)[C@@H]5CC[C@]43C)[C@@H]2C1` (single isomer, unassigned), over 50 µM.
In the case of `C=C(C)[C@@H]1CC[C@]2(C(=O)NO)CC[C@]3(C)C(CC[C@@H]4[C@@]5(C)CC=CC(C)(C)[C@@H]5CC[C@]43C)[C@H]12` (some centres undefined), the concentration giving a half-maximal response (EC50) in [1] stood at 3.2 µM. For the same compound, the Intrinsic activity in series [2] is 0.48.
As to `CC1(C)CCC2(C(=O)NO)CC[C@]3(C)C(=CC[C@@H]4[C@@]5(C)CC[C@H](O)C(C)(C)[C@@H]5CC[C@]43C)[C@@H]2C1` (single isomer, unassigned), the EC50 in series [1] was determined as 16.4 µM. Also, the Intrinsic activity in series [2] worked out at 0.39.
The like results for `C=C(C)[C@@H]1CC[C@]2(C)[C@H](CC=C3[C@@H]4CC(C)(C)CC[C@]4(C(=O)OC)CC[C@]32C)[C@@]1(C)CCC(=O)NO` were, in that order, 7.5 µM and 1.19.
As for `CC1(C)CCC2(C(=O)NO)CC[C@]3(C)C(=CC[C@@H]4[C@@]5(C)CC/C(=N\O)C(C)(C)[C@@H]5CC[C@]43C)[C@@H]2C1` (single isomer, unassigned), the EC50 in [1] was 3.8 µM. In series [2], the Intrinsic activity was determined as 0.43.
Take `CC1(C)CC[C@]2(C(=O)O)CC[C@]3(C)C(=CC[C@@H]4[C@@]5(C)C[C@@H](O)[C@H](O)C(C)(C)[C@@H]5CC[C@]43C)[C@@H]2C1` [MASLINIC ACID]: the EC50 in [1] is over 50 µM.
For `CC1(C)CC[C@]2(C(=O)O)CC[C@]3(C)C(=CC[C@@H]4[C@@]5(C)CC[C@H](O)C(C)(C)[C@@H]5CC[C@]43C)[C@@H]2C1` [OLEANOLIC_ACID], the concentration giving a half-maximal response (EC50) in series [1] is over 50 µM.
Regarding `CC1(C)[C@@H](O)CC[C@]2(C)[C@H]3C(=O)C=C4[C@@H]5C[C@@](C)(C(=O)O)CC[C@]5(C)CC[C@@]4(C)[C@]3(C)CC[C@@H]12` [ENOXOLONE], in series [1], the concentration giving a half-maximal response (EC50) was over 50 µM.
